Data taken from ChEMBL document CHEMBL1275335, “Design and synthesis of 2-arylbenzimidazoles and evaluation of their inhibitory effect against Chlamydia pneumoniae” (J Med Chem, 2010).
Converted amounts (≈) assume the structure as drawn. Each block holds one compound with its values, some of them ahead of it. The source made the active and inactive calls. No cut-off for these calls is given here.

Legend:
[1] = Cytotoxicity against human HL cells assessed as cell viability at 10 uM after 72 hrs by celltiter-glo analysis; format: cell-based; settings: read-out: Activity
Method in brief: (§1)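 After 72 h, viability was measured as intracellular ATP by CellTiter-Glo luminescence after partial medium replacement. Results are expressed as a percentage of cells given DMSO-adjusted medium.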

Chlamydia pneumoniae [2] = assay: Antibacterial activity against Chlamydia pneumoniae CWL029 infected in human HL cells assessed as inhibition of bacterial growth at 10 uM after 72 hrs by TR-FIA method; format: functional
Method in brief: (§2)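 HL cells were seeded at 6×10^4/well in RPMI 1640 with 7.5% FBS, 2 mM glutamine and gentamicin, then infected 24 h later with CWL-029 at MOI 0.2 plus 0.5 μg/mL cycloheximide and centrifuged 1 h. Compounds were added in six replicates for 72 h at 37 C. After methanol fixation, wells were labelled with europium-conjugated chlamydial antibody (100 ng/mL, 30 min, 37 C) and read by time-resolved fluorescence; rifampicin 0.012 μM served as control.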

Escherichia coli = assay: Antibacterial activity against Escherichia coli ATCC 25922 assessed as inhibition of bacterial growth at 50 uM after 18 hrs by photometric method; format: functional, organism-based
Method in brief: (§3)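 Bacteria were dispensed with 0.01% resazurin and compound, reaching a final 50 μM; ampicillin 25 μM was the control. After 18 h at 37 C, resazurin was read photometrically at 600 nm.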

Staphylococcus aureus = assay: Antibacterial activity against Staphylococcus aureus ATCC 25923 assessed as inhibition of bacterial growth at 50 uM after 18 hrs by photometric method; format: functional; method in brief: as §3
Chlamydia pneumoniae [3] = assay: Antibacterial activity against Chlamydia pneumoniae CV6 infected in human Hep2 cells assessed as minimal chlamydiocidal activity after 72 hrs by fluorescence assay; format: functional, HEp-2; settings: CV6, 72 h
Method in brief: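 CV-6 was grown in HEp-2 cells under 2-fold compound dilutions (MEM, cycloheximide 1 μg/mL, 72 h, 35 C). Drug medium was then removed, wells washed with PBS pH 7.4 and fed drug-free medium. Monolayers were disrupted, passed onto fresh monolayers, incubated and stained with fluorescein anti-LPS mAb. MCC is the lowest concentration giving no IFU in the antibiotic-free passage; run in duplicate.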

Chlamydia pneumoniae [4] = assay: Chlamydiostatic activity against Chlamydia pneumoniae CV6 infected in human Hep2 cells after 72 hrs by fluorescence assay; format: functional, HEp-2; settings: CV6, 72 h
Method in brief: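 Confluent HEp-2 monolayers on coverslips were centrifuged with C. pneumoniae CV-6 (10^3 IFU/mL; 1700g, 45 min, 35 C). Medium was replaced with MEM containing cycloheximide 1 μg/mL and serial 2-fold compound dilutions. After 72 h at 35 C, 5% CO2, inclusions were stained with fluorescein-conjugated anti-Chlamydia LPS mAb. MIC is the lowest concentration with no IFU; titrations were run in duplicate.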

HL = assay: Cytotoxicity against human HL cells at 2.5 uM after 72 hrs by celltiter-glo analysis; format: cell-based; method in brief: as §1
Chlamydia pneumoniae [5] = assay: Antibacterial activity against Chlamydia pneumoniae CWL029 infected in human HL cells after 72 hrs by TR-FIA method; format: functional, cell-based; settings: in the assay text read “immunofluorescence method” for “TR-FIA method”; method in brief: as §2

SMILES: O=C(Nc1cccc(-c2nc3ccccc3[nH]2)c1)c1ccoc1
viability at 72 h, 10 µM [1]: 101%
inhibition at 10 µM (Chlamydia pneumoniae [2]): 78%
growth inhibition (GI) (Escherichia coli): inactive
growth inhibition (GI) (Staphylococcus aureus): inactive

SMILES: CC(=O)Nc1cccc(-c2nc3ccccc3[nH]2)c1
viability at 72 h, 10 µM [1]: 100%
inhibition at 10 µM (Chlamydia pneumoniae [2]): 0%
growth inhibition (GI) (Escherichia coli): inactive
growth inhibition (GI) (Staphylococcus aureus): inactive

SMILES: O=C(Nc1cccc(-c2nc3ccccc3[nH]2)c1)c1cccc(Cl)c1
viability at 72 h, 10 µM [1]: 106%
inhibition at 10 µM (Chlamydia pneumoniae [2]): 94%
growth inhibition (GI) (Escherichia coli): inactive
growth inhibition (GI) (Staphylococcus aureus): inactive

SMILES: O=C(Nc1cccc(-c2nc3ccccc3[nH]2)c1)c1cscn1
viability at 72 h, 10 µM [1]: 98%
inhibition at 10 µM (Chlamydia pneumoniae [2]): 39%
growth inhibition (GI) (Escherichia coli): inactive
growth inhibition (GI) (Staphylococcus aureus): inactive

MIC (Chlamydia pneumoniae [4]): 3.2 µM (≈ 1.22 µg/mL)
IC50 (Chlamydia pneumoniae [5]): 3000 nM
SMILES: O=C(Nc1cccc(-c2nc3ccccc3[nH]2)c1)c1cccc(C(F)(F)F)c1
MCC (Chlamydia pneumoniae [3]): 50.4 µM
viability at 72 h, 10 µM [1]: 69%
inhibition at 10 µM (Chlamydia pneumoniae [2]): 99%
growth inhibition (GI) (Escherichia coli): inactive
inhibition of growth at 50 µM (Staphylococcus aureus; ATCC 25923, 18 h, read-out: GI): 85%
Activity (HL): Non-toxic

SMILES: O=C(Nc1cccc(-c2nc3ccccc3[nH]2)c1)c1ccccc1C(F)(F)F
viability at 72 h, 10 µM [1]: 80%
inhibition at 10 µM (Chlamydia pneumoniae [2]): 96%
growth inhibition (GI) (Escherichia coli): inactive
growth inhibition (GI) (Staphylococcus aureus): inactive

MIC (Chlamydia pneumoniae [4]): 0.17 µM (≈ 0.125 µg/mL)
SMILES: CC[C@H]1OC(=O)[C@H](C)[C@@H](O[C@H]2C[C@@](C)(OC)[C@@H](O)[C@H](C)O2)[C@H](C)[C@@H](O[C@@H]2O[C@H](C)C[C@H](N(C)C)[C@H]2O)[C@](C)(O)C[C@@H](C)C(=O)[C@H](C)[C@@H](O)[C@]1(C)O [ERYTHROMYCIN]
MCC (Chlamydia pneumoniae [3]): 0.17 µM

SMILES: COc1ccc2[nH]c(-c3cccc(NC(=O)c4cccs4)c3)nc2c1
viability at 72 h, 10 µM [1]: 98%
inhibition at 10 µM (Chlamydia pneumoniae [2]): 74%
growth inhibition (GI) (Escherichia coli): inactive
growth inhibition (GI) (Staphylococcus aureus): inactive

SMILES: COC(=O)c1cccc(C(=O)Nc2cccc(-c3nc4ccccc4[nH]3)c2)c1
viability at 72 h, 10 µM [1]: 99%
inhibition at 10 µM (Chlamydia pneumoniae [2]): 99%
growth inhibition (GI) (Escherichia coli): inactive
growth inhibition (GI) (Staphylococcus aureus): inactive

MIC (Chlamydia pneumoniae [4]): > 196 µM
SMILES: O=C(Nc1cccc(-c2nc3ccccc3[nH]2)c1)c1ccsc1
MCC (Chlamydia pneumoniae [3]): > 196 µM
viability at 72 h, 10 µM [1]: 98%
inhibition at 10 µM (Chlamydia pneumoniae [2]): 68%
growth inhibition (GI) (Escherichia coli): inactive
growth inhibition (GI) (Staphylococcus aureus): inactive
Activity (HL): Non-toxic

SMILES: Cc1c(NC(=O)c2cccs2)cccc1-c1nc2ccccc2[nH]1
viability at 72 h, 10 µM [1]: 87%
inhibition at 10 µM (Chlamydia pneumoniae [2]): 59%
growth inhibition (GI) (Escherichia coli): inactive
growth inhibition (GI) (Staphylococcus aureus): inactive

MIC (Chlamydia pneumoniae [4]): 6.1 µM (≈ 2 µg/mL)
SMILES: Cc1ccccc1C(=O)Nc1cccc(-c2nc3ccccc3[nH]2)c1
MCC (Chlamydia pneumoniae [3]): 24.5 µM
viability at 72 h, 10 µM [1]: 90%
inhibition at 10 µM (Chlamydia pneumoniae [2]): 99%
growth inhibition (GI) (Escherichia coli): inactive
growth inhibition (GI) (Staphylococcus aureus): inactive
Activity (HL): Non-toxic

SMILES: Cn1cccc1C(=O)Nc1cccc(-c2nc3ccccc3[nH]2)c1
viability at 72 h, 10 µM [1]: 104%
inhibition at 10 µM (Chlamydia pneumoniae [2]): 80%
growth inhibition (GI) (Escherichia coli): inactive
growth inhibition (GI) (Staphylococcus aureus): inactive

SMILES: CC(C)(C)C(=O)Nc1cccc(-c2nc3ccccc3[nH]2)c1
viability at 72 h, 10 µM [1]: 98%
inhibition at 10 µM (Chlamydia pneumoniae [2]): 0%
growth inhibition (GI) (Escherichia coli): inactive
growth inhibition (GI) (Staphylococcus aureus): inactive

MIC (Chlamydia pneumoniae [4]): 3.2 µM (≈ 1.05 µg/mL)
IC50 (Chlamydia pneumoniae [5]): 2000 nM
SMILES: Cc1cccc(C(=O)Nc2cccc(-c3nc4ccccc4[nH]3)c2)c1
MCC (Chlamydia pneumoniae [3]): 3.2 µM
viability at 72 h, 10 µM [1]: 99%
inhibition at 10 µM (Chlamydia pneumoniae [2]): 98%
growth inhibition (GI) (Escherichia coli): inactive
growth inhibition (GI) (Staphylococcus aureus): inactive
Activity (HL): Non-toxic

SMILES: Cn1c(-c2cccc(NC(=O)c3cccs3)c2)nc2ccccc21
viability at 72 h, 10 µM [1]: 102%
inhibition at 10 µM (Chlamydia pneumoniae [2]): 0%
growth inhibition (GI) (Escherichia coli): inactive
growth inhibition (GI) (Staphylococcus aureus): inactive

SMILES: Cc1cccc2[nH]c(-c3cccc(NC(=O)c4cccs4)c3)nc12
viability at 72 h, 10 µM [1]: 102%
inhibition at 10 µM (Chlamydia pneumoniae [2]): 89%
growth inhibition (GI) (Escherichia coli): inactive
growth inhibition (GI) (Staphylococcus aureus): inactive

SMILES: O=C(Nc1cccc(-c2nc3ccccc3[nH]2)c1)c1ccco1
viability at 72 h, 10 µM [1]: 98%
inhibition at 10 µM (Chlamydia pneumoniae [2]): 45%
growth inhibition (GI) (Escherichia coli): inactive
growth inhibition (GI) (Staphylococcus aureus): inactive

SMILES: O=C(Nc1cccc(-c2nc3ccccc3o2)c1)c1cccs1
viability at 72 h, 10 µM [1]: 94%
inhibition at 10 µM (Chlamydia pneumoniae [2]): 61%

SMILES: O=C(Nc1ccc(-c2nc3ccccc3[nH]2)cc1)c1cccs1
viability at 72 h, 10 µM [1]: 96%
inhibition at 10 µM (Chlamydia pneumoniae [2]): 0%
growth inhibition (GI) (Escherichia coli): inactive
growth inhibition (GI) (Staphylococcus aureus): inactive

SMILES: O=C(Nc1cccc(-c2ncc[nH]2)c1)c1ccsc1
viability at 72 h, 10 µM [1]: 133%
inhibition at 10 µM (Chlamydia pneumoniae [2]): 0%

MIC (Chlamydia pneumoniae [4]): 12.6 µM (≈ 4.4 µg/mL)
SMILES: COc1ccc2[nH]c(-c3cccc(NC(=O)c4ccsc4)c3)nc2c1
MCC (Chlamydia pneumoniae [3]): 12.6 µM
viability at 72 h, 10 µM [1]: 95%
inhibition at 10 µM (Chlamydia pneumoniae [2]): 73%
growth inhibition (GI) (Escherichia coli): inactive
growth inhibition (GI) (Staphylococcus aureus): inactive
Activity (HL): Non-toxic

SMILES: O=C(Nc1cccc(-c2ncc[nH]2)c1)c1cccs1
viability at 72 h, 10 µM [1]: 115%
inhibition at 10 µM (Chlamydia pneumoniae [2]): 0%

SMILES: O=C(Cc1cccs1)Nc1cccc(-c2nc3ccccc3[nH]2)c1
viability at 72 h, 10 µM [1]: 107%
inhibition at 10 µM (Chlamydia pneumoniae [2]): 70%
growth inhibition (GI) (Escherichia coli): inactive
growth inhibition (GI) (Staphylococcus aureus): inactive

SMILES: O=C(Nc1cccc(-c2nc3ccccc3[nH]2)c1)c1ccccc1
viability at 72 h, 10 µM [1]: 98%
inhibition at 10 µM (Chlamydia pneumoniae [2]): 99%
growth inhibition (GI) (Escherichia coli): inactive
growth inhibition (GI) (Staphylococcus aureus): inactive

MIC (Chlamydia pneumoniae [4]): 12.6 µM (≈ 4.2 µg/mL)
SMILES: Cc1ccc2[nH]c(-c3cccc(NC(=O)c4cccs4)c3)nc2c1
MCC (Chlamydia pneumoniae [3]): 12.6 µM
viability at 72 h, 10 µM [1]: 95%
inhibition at 10 µM (Chlamydia pneumoniae [2]): 99%
growth inhibition (GI) (Escherichia coli): inactive
growth inhibition (GI) (Staphylococcus aureus): inactive
Activity (HL): Non-toxic

SMILES: COc1ccccc1C(=O)Nc1cccc(-c2nc3ccccc3[nH]2)c1
viability at 72 h, 10 µM [1]: 107%
inhibition at 10 µM (Chlamydia pneumoniae [2]): 0%
growth inhibition (GI) (Escherichia coli): inactive
growth inhibition (GI) (Staphylococcus aureus): inactive

SMILES: COc1ccc(-c2nc3ccccc3[nH]2)cc1NC(=O)c1cccs1
viability at 72 h, 10 µM [1]: 101%
inhibition at 10 µM (Chlamydia pneumoniae [2]): 52%
growth inhibition (GI) (Escherichia coli): inactive
growth inhibition (GI) (Staphylococcus aureus): inactive

SMILES: O=S(=O)(Nc1cccc(-c2nc3ccccc3[nH]2)c1)c1ccccc1
viability at 72 h, 10 µM [1]: 77%
inhibition at 10 µM (Chlamydia pneumoniae [2]): 0%
growth inhibition (GI) (Escherichia coli): inactive
growth inhibition (GI) (Staphylococcus aureus): inactive

MIC (Chlamydia pneumoniae [4]): 196 µM (≈ 62.6 µg/mL)
SMILES: O=C(Nc1cccc(-c2nc3ccccc3[nH]2)c1)c1cccs1
MCC (Chlamydia pneumoniae [3]): > 196 µM
viability at 72 h, 10 µM [1]: 98%
inhibition at 10 µM (Chlamydia pneumoniae [2]): 89%
growth inhibition (GI) (Escherichia coli): inactive
growth inhibition (GI) (Staphylococcus aureus): inactive
Activity (HL): Non-toxic

MIC (Chlamydia pneumoniae [4]): 196 µM (≈ 69.4 µg/mL)
SMILES: O=C(Nc1cccc(-c2nc3cc(Cl)ccc3[nH]2)c1)c1cccs1
MCC (Chlamydia pneumoniae [3]): > 196 µM
viability at 72 h, 10 µM [1]: 92%
inhibition at 10 µM (Chlamydia pneumoniae [2]): 89%
growth inhibition (GI) (Escherichia coli): inactive
growth inhibition (GI) (Staphylococcus aureus): inactive
Activity (HL): Non-toxic

SMILES: O=C(Nc1cccc(-c2nc3ccccc3[nH]2)c1)c1cccc(F)c1
viability at 72 h, 10 µM [1]: 101%
inhibition at 10 µM (Chlamydia pneumoniae [2]): 58%
growth inhibition (GI) (Escherichia coli): inactive
growth inhibition (GI) (Staphylococcus aureus): inactive

MIC (Chlamydia pneumoniae [4]): 24.5 µM (≈ 7.83 µg/mL)
SMILES: O=C(Nc1cccc(-c2nc3ccccc3[nH]2)c1)C1CCCCC1
MCC (Chlamydia pneumoniae [3]): 24.5 µM
viability at 72 h, 10 µM [1]: 94%
inhibition at 10 µM (Chlamydia pneumoniae [2]): 100%
growth inhibition (GI) (Escherichia coli): inactive
growth inhibition (GI) (Staphylococcus aureus): inactive
Activity (HL): Non-toxic

SMILES: COc1cccc(C(=O)Nc2cccc(-c3nc4ccccc4[nH]3)c2)c1
viability at 72 h, 10 µM [1]: 97%
inhibition at 10 µM (Chlamydia pneumoniae [2]): 98%
growth inhibition (GI) (Escherichia coli): inactive
growth inhibition (GI) (Staphylococcus aureus): inactive
